In ChEMBL document CHEMBL1123308 (J Med Chem, 1986):
Activity calls are given as the source filed them. The rule behind the calls is not given here.

Tests used:
[1] = Stabilization of helical DNA toward thermal denaturation (delta Tm) was determined (isomeric ratio A/B/C = 28:69:0); format: ADME
Nucleic Acid = assay: Stabilization of helical DNA toward thermal denaturation (delta Tm) was determined (isomeric ratio A/B/C = 2:91:7); format: nucleic-acid assay
In short: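 Thermal denaturation of calf thymus DNA (5.2 × 10^-5 M P) with drug at 5.2 × 10^-6 M. Buffer was 0.01 M phosphate pH 7 with 10^-5 M EDTA and 5% Me2SO. ΔTm = Tm of the DNA-drug complex minus Tm of DNA alone. Values ≤1 are taken as insignificant binding.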

L1210 [2] = assay: Compound was evaluated for drug concentration for 50% inhibition of actively growing L1210 cells in culture for the inhibition of incorporation of [3H]thymidine in the DNA(isomeric ratio A/B/C = 7:0:92); format: functional; conditions: Mus musculus, read-out: ED50 (the source's name)
In short: (§1)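 Actively growing L1210 cells in culture. Drug was dissolved in Me2SO and diluted to 1% Me2SO final. The read-out is [3H]thymidine incorporation into DNA or [3H]uridine incorporation into RNA. ED50 is the drug concentration giving 50% inhibition of incorporation.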

[3] = Partition coefficient was determined in octanol-phosphate at pH 6.5; format: physicochemical; conditions: octanol/phosphate buffer
In short: (§2)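 Octanol/buffer partitioning used phosphate buffer at pH 7.4, 6.5 or 6.0 and citrate buffer at pH 4.0. Phases were separated by centrifugation at 2000 rpm for 5 min. Concentration in one phase was read by UV absorbance at 235.5 nm in 1-cm cells, and the other phase was obtained by difference. Determinations were in duplicate at 2 or 3 octanol-buffer ratios (1:10 to 1:50). Log P = log(organic/aqueous concentration).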

[4] = Stabilization of helical DNA toward thermal denaturation (delta Tm) was determined (isomeric ratio A/B/C = 7:0:92); format: ADME
[5] = Partition coefficient was determined in octanol-phosphate at pH 7.4; format: physicochemical; conditions: octanol/phosphate buffer; in short: as §2
Mus musculus [6] = assay: Compound was evaluated for antitumor efficacy at optimum dose in mice aagainst B16 melanoma cells at 0.0625 mg/Kg day 1 (intraperitoneal); format: functional; conditions: in the assay text read “0.625 mg/Kg” for “0.0625 mg/Kg”
In short: (§3)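 Mouse survival screens were run by NCI protocols, with intraperitoneal dosing on the schedule given. Efficacy is % T/C, the average survival time of treated mice divided by that of control mice, at the optimal dose.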

[7] = Partition coefficient was determined in octanol-phosphate at pH 6.0; format: physicochemical; conditions: octanol/phosphate buffer; in short: as §2
Mus musculus [8] = assay: Compound was evaluated for antitumor efficacy at optimum dose in mice against B16 melanoma cells at 2.5 mg/kg on q4d 1,5,9 days (intravenous)
L1210 [9] = assay: Compound was evaluated for drug concentration for 50% inhibition of actively growing L1210 cells in culture for the inhibition of incorporation of [3H]uridine in the RNA(isomeric ratio A/B/C = 7:0:92); format: functional; conditions: Mus musculus, read-out: ED50 (the source's name); in short: as §1
L1210 [10] = assay: Compound was evaluated for drug concentration for 50% inhibition of actively growing L1210 cells in culture for the inhibition of incorporation of [3H]thymidine in the DNA(isomeric ratio A/B/C = 2:91:7); format: functional; conditions: Mus musculus, read-out: ED50 (the source's name); in short: as §1
L1210 [11] = assay: Compound was evaluated for drug concentration for 50% inhibition of actively growing L1210 cells in culture for the inhibition of incorporation of [3H]thymidine in the DNA(isomeric ratio A/B/C = 28:69:0); format: functional; conditions: Mus musculus, read-out: ED50 (the source's name); in short: as §1
L1210 [12] = assay: Compound was evaluated for drug concentration for 50% inhibition of actively growing L1210 cells in culture for the inhibition of incorporation of [3H]uridine in the RNA(isomeric ratio A/B/C = 28:69:0); format: functional; conditions: Mus musculus, read-out: ED50 (the source's name); in short: as §1
Mus musculus [13] = assay: Compound was evaluated for antitumor efficacy at optimum dose in mice against P388 leukemic cells at 1.25 mg/Kg day 1 (intraperitoneal); format: functional; in short: as §3
Mus musculus [14] = assay: Compound was evaluated for antitumor efficacy at optimum dose in mice against P388 leukemic cells at 2 mg/kg q4d 5,9,13 days (intraperitoneal); format: functional; in short: as §3
L1210 [15] = assay: Compound was evaluated for drug concentration for 50% inhibition of actively growing L1210 cells in culture for the inhibition of incorporation of [3H]uridine in the RNA(isomeric ratio A/B/C = 2:91:7); format: functional; conditions: Mus musculus, read-out: ED50 (the source's name); in short: as §1
[16] = Partition coefficient was determined in octanol-citrate at pH 4.0; conditions: octanol/citrate buffer
L1210 [17] = assay: Compound was evaluated for drug concentration for 50% inhibition of actively growing L1210 cells in culture for the inhibition of incorporation of [3H]uridine in the RNA; format: functional; conditions: Mus musculus, read-out: ED50 (the source's name)
In short: (§4)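 Actively growing L1210 leukemia cells in culture; incorporation of [3H]thymidine into DNA or [3H]uridine into RNA measured. ED50 is the drug concentration giving 50% inhibition of incorporation. Drugs dissolved in Me2SO first, then diluted to 1% Me2SO final.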

[18] = Stabilization of helical DNA toward thermal denaturation (delta Tm) was determined; format: ADME
In short: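 Calf thymus DNA thermal denaturation. Drug at 5.2 × 10^-6 M and DNA (P) at 5.2 × 10^-5 M in 0.01 M phosphate buffer, pH 7, with 10^-5 M EDTA and 5% Me2SO. ΔTm = Tm of DNA-drug complex minus Tm of DNA alone. Values ≤1 are taken as insignificant binding.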

Mus musculus [19] = assay: Compound was evaluated for antitumor efficacy at optimum dose in mice against P388 leukemic cells at 8 mg/Kg on q4d 5,9,13 days (intraperitoneal); format: functional; in short: as §3
Mus musculus [20] = assay: Compound was evaluated for antitumor efficacy at optimum dose in mice against B16 melanoma cells at 10 mg/Kg on q4d 1,5,9 days (intravenous)
Mus musculus [21] = assay: Compound was evaluated for antitumor efficacy at optimum dose in mice aagainst B16 melanoma cells at 7.5 mg/Kgon day 1 (intraperitoneal); format: functional; in short: as §3
Mus musculus [22] = assay: Compound was evaluated for antitumor efficacy at optimum dose in mice against P388 leukemic cells at 7.5 mg/Kg day 1 (intraperitoneal); format: functional; in short: as §3
L1210 [23] = assay: Compound was evaluated for drug concentration for 50% inhibition of actively growing L1210 cells in culture for the inhibition of incorporation of [3H]thymidine in the DNA; format: functional; conditions: Mus musculus, read-out: ED50 (the source's name); in short: as §4
[24] = Stabilization of helical DNA toward thermal denaturation (delta Tm) was determined (isomeric ratio A/B = 4:91); format: ADME
[25] = Stabilization of helical DNA toward thermal denaturation (delta Tm) was determined (isomeric ratio A/B = 76:12); format: ADME
L1210 [26] = assay: Compound was evaluated for drug concentration for 50% inhibition of actively growing L1210 cells in culture for the inhibition of incorporation of [3H]uridine in the RNAisomeric ratio A/B = 4:91); format: functional; conditions: Mus musculus, read-out: ED50 (the source's name); in short: as §1
L1210 [27] = assay: Compound was evaluated for drug concentration for 50% inhibition of actively growing L1210 cells in culture for the inhibition of incorporation of [3H]uridine in the RNA(isomeric ratio A/B = 76:12); format: functional; conditions: Mus musculus, read-out: ED50 (the source's name); in short: as §1
L1210 [28] = assay: Compound was evaluated for drug concentration for 50% inhibition of actively growing L1210 cells in culture for the inhibition of incorporation of [3H]thymidine in the DNA(isomeric ratio A/B = 4:91); format: functional; conditions: Mus musculus, read-out: ED50 (the source's name); in short: as §1
L1210 [29] = assay: Compound was evaluated for drug concentration for 50% inhibition of actively growing L1210 cells in culture for the inhibition of incorporation of [3H]thymidine in the DNA(isomeric ratio A/B = 76:12); format: functional; conditions: Mus musculus, read-out: ED50 (the source's name); in short: as §1
Mus musculus [30] = assay: Compound was evaluated for antitumor efficacy at optimum dose in mice against B16 melanoma cells at 0.0063 mg/Kg dose on day 1 (intraperitoneal); format: functional
Mus musculus [31] = assay: Compound was evaluated for antitumor efficacy at optimum dose in mice against B16 melanoma cells at q4d 5,9,13 days (intraperitoneal); Inactive; format: functional, organism-based

Question: Which results are given for COc1cccc2c1C(=O)c1c(O)c3c(c(O)c1C2=O)C[C@@](O)(C(=O)CO)C[C@@H]3OC1CC2C(OC3COCC(C#N)N32)C(C)O1 (some centres undefined)?
Answer: Delta Tm [1]: 12.8; ΔTm (Nucleic Acid): 12.2; EC50 (L1210 [2]): 25000 nM; logD [3]: 2.29; Delta Tm [4]: 2.6; logD [5]: 2.41; T/C (Mus musculus [6]): >=153%; logD [7]: 2.4; T/C (Mus musculus [8]): 141%; EC50 (L1210 [9]): 2000 nM; EC50 (L1210 [10]): 1400 nM; EC50 (L1210 [11]): 550 nM; EC50 (L1210 [12]): 220 nM; T/C (Mus musculus [13]): 150%; T/C (Mus musculus [14]): 135%; EC50 (L1210 [15]): 790 nM; logD [16]: 2.24

Question: With COc1cccc2c1C(=O)c1c(O)c3c(c(O)c1C2=O)C[C@@](O)(C(=O)CO)C[C@@H]3OC1CC(N2CCOCC2)C(O)C(C)O1 (some centres undefined) as the compound, how does the logD [3] read?
Answer: Its logD is 1.42.

Question: What about the logD [5] of the same compound?
Answer: The logD was 1.73.

Question: And the logD [7]?
Answer: The logD was 0.96.

Question: What about the logD [16] of the same compound?
Answer: Its logD is -1.1.

Question: Which results are given for COc1cccc2c1C(=O)c1c(O)c3c(c(O)c1C2=O)C[C@@](O)(C(=O)CO)C[C@@H]3O[C@H]1C[C@H](N)[C@H](O)[C@H](C)O1 [DOXORUBICIN]?
Answer: EC50 (L1210 [17]): 580 nM; Delta Tm [18]: 12.8; T/C (Mus musculus [19]): 160%; T/C (Mus musculus [20]): 206%; T/C (Mus musculus [21]): 192%; T/C (Mus musculus [22]): 252%; EC50 (L1210 [23]): 1600 nM

Question: With COc1cccc2c1C(=O)c1c(O)c3c(c(O)c1C2=O)C[C@@](O)(C(C)=O)C[C@@H]3OC1CC2C(OC3COCC(C#N)N32)C(C)O1 (some centres undefined) as the compound, how does the “Delta Tm” value [24] read?
Answer: The value was 8.3.

Question: What about the “Delta Tm” value [25] of the same compound?
Answer: Its value is 5.

Question: And the EC50 (L1210 [26])?
Answer: Its EC50 is 840 nM.

Question: And the EC50 (L1210 [27])?
Answer: Its EC50 is 220 nM.

Question: What about the EC50 (L1210 [28]) of the same compound?
Answer: The EC50 was 1950 nM.

Question: And the EC50 (L1210 [29])?
Answer: The EC50 was 420 nM.

Question: With COc1cccc2c1C(=O)c1c(O)c3c(c(O)c1C2=O)C[C@@](O)(C(=O)CO)C[C@@H]3OC1CC(N2CCOCC2C#N)C(O)C(C)O1 (some centres undefined) as the compound, how does the T/C (Mus musculus [30]) read?
Answer: The T/C was “>=138%”.

Question: And the EC50 (L1210 [17])?
Answer: The EC50 was 0.53 nM.

Question: And the “Delta Tm” value [18]?
Answer: Its value is 8.7.

Question: And the T/C (Mus musculus [31])?
Answer: Its T/C is “inactive”.

Question: And the EC50 (L1210 [23])?
Answer: The EC50 was 3 nM.
